Screening results from PubChem BioAssay.
Shown are actives, neighbours in structure and some others; about 3.8% of the full set was active somewhere.
FN deposition inh – inhibitors of fibronectin matrix deposition, primary screen, AH1F cells, Alexa488-fibronectin fluorescence, plate reader | AH1F fibroblasts, overnight | actives 0.086% (n = 350,000) | AID 743247, 2014 | inhibition, % at 12.6 µM;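 active = mean inhibition across replicates of 30% or more, regardless of how many single replicates reach that level; inconclusive = mean under 30% yet at least half of replicates reach 30%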;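 also: positive control wells lacked labelled fibronectin entirely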
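Assay system: AH1F fibroblasts assembling fluorescent fibronectin matrix; Amount: 10000 AH1F cells per well; Buffer or medium: DMEM, 2% serum; Probe or stimulus: Alexa488-fibronectin, 24 nM final in well; Doses: single compound dose, delivered by pin transfer; Incubation: 1 h adhesion, overnight exposure; Measured by: fluorescence 485/525 nm; Read-out: fibronectin deposition inhibition.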
FGF22 binding – binders of human FGF22 protein, primary screen, FGF22 synaptogenesis inhibitor project, biophysical, thermal shift, single point | recombinant FGF22 thermal shift, SYPRO orange fluorescence; percent of sucrose octasulfate shift, DMSO zero | Fibroblast growth factor 22 (Homo sapiens), Q9HCT0 | actives 1.5% (n = 340,000) | activity (Tm shift, normalised), % at 9.99 µM;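 active = mean Tm shift, scaled 0 neutral to 100 positive control, at about 1.3% or above, every replicate too, limit read from the data; inconclusive = no clear call, values can overlap the other calls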
Target sequence (Q9HCT0 whole entry, looked up): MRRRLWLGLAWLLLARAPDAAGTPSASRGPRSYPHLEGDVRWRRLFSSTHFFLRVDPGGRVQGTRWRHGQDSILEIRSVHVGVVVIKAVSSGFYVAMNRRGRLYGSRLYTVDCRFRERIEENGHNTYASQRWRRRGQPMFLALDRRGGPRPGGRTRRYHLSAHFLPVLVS
ARNT-TACC3 inh – disruptors of ARNT/TACC3 protein interaction, primary screen, biochemical, AlphaScreen, single concentration. Transforming acidic coiled-coil-containing protein 3 (Homo sapiens), Q9Y6A5. AlphaScreen His-ARNT PAS-B/GST-TACC3 binding, luminescence; TACC3 fragment carries E629A point mutation. inhibition, % at 9.99 µM. actives 0.66% (n = 390,000);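 active = mean inhibition of replicates at least 50% and at least half of replicates each reaching 50%; inconclusive = half or more replicates reach 50% but mean below 50%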;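 also: 0% = complete ARNT plus TACC3 wells and 100% = ARNT alone without TACC3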
DENV2 CPE – inhibitors of DENV2 cytopathic effect, primary screen, cell-based, plate reader, single concentration. DENV2-infected cells, cytopathic effect rescue. CPE inhibition, % at 9.99 µM. actives 1.7% (n = 350,000). AID 651640, 2012; in the data active = CPE inhibition above about 20%, passing the limit was not always enough; inconclusive = no clear call, values can overlap the other calls; tested in BHK-21 cells;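 also: 0% = median of neutral control wells and 100% = median of positive control wells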
Xi reactivation – activators of inactive X chromosome reactivation, primary screen, imaging, XiGFP fibroblasts, GFP high-content imaging, set 2; XiGFP mouse fibroblasts, % GFP-positive cells imaging, 3 d; cells co-treated with 5-aza-dC sensitizer; scaled so ellipticine positive control = 100%; activation, % at 7.58 µM; actives 0.055% (n = 360,000); AID 743238, 2013;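 active = mean normalized replicate activation at least 10% and every replicate at or above 10%; inconclusive = only one of the two criteria met; inactive = mean below 10% and not all replicates reach 10%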;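 also: 0% = median of on-plate neutral control wells and 100% = ellipticine 6 µM median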
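Material: SV40-immortalized XiGFP fibroblast cells, line 68-5-11 | Buffer or medium: DMEM containing 5-aza-dC | Dosing: One concentration, pinned | Times: 3 d treatment, 15 min room-temperature fixation | Controls: Ellipticine 6 µM positive control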
SIRT5 inh – SIRT5 desuccinylase inhibitors, primary screen, biochemical, fluorescence imaging, single point, set 5; actives 1.1% (n = 330,000); AID 652115, 2013; Purified SirT5, succinyl-peptide AMC, trypsin-coupled fluorescence; NAD-dependent protein deacylase sirtuin-5, mitochondrial (Homo sapiens), Q9NXA8; inhibition, % at 15 µM; in the data active = inhibition above about 15%; inconclusive = no clear call, values can overlap the other calls
Target sequence (Q9NXA8 whole entry, looked up): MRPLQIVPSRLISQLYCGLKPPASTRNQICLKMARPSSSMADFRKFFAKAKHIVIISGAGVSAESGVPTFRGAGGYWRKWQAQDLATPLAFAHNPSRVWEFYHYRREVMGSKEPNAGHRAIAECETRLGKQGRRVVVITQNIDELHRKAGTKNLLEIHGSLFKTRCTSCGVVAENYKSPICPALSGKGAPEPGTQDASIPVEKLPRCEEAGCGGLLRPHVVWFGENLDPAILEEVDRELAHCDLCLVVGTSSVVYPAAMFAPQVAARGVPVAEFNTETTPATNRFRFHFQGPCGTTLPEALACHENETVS
* marks the source's active call; other numbers are inactive results; ! = a repeat was not active.

O=C(NC1CCCCCCC1)C1c2ccccc2C(=O)N1Cc1cccs1 (stereo not given) was read as FN deposition inh -4, FGF22 binding 0, ARNT-TACC3 inh -7, DENV2 CPE -2, Xi reactivation 0 and SIRT5 inh -1.
`O=C(C[C@H]1CC[C@H](NC(=O)C2CCOCC2)[C@@H](CO)O1)Nc1nccs1` gave FN deposition inh 10, FGF22 binding 0, ARNT-TACC3 inh 24, DENV2 CPE 5, Xi reactivation 0 and SIRT5 inh 14.
Screening COc1ccccc1CN1CC(C(=O)N(C)CCCn2nc(C)cc2C)CCC1=O (stereo not given) returned FGF22 binding 0, ARNT-TACC3 inh -2, DENV2 CPE 52*, Xi reactivation 0 and SIRT5 inh -1.
`CCCc1c(C)[nH]c2ccc(C(=O)O)cc2c1=S` gave FN deposition inh -5, FGF22 binding 0, ARNT-TACC3 inh -2, DENV2 CPE 19, Xi reactivation 0 and SIRT5 inh 26*.
`C[C@@H]1CN([C@H](C)CO)C(=O)c2cc(NS(=O)(=O)c3cn(C)cn3)ccc2O[C@@H](C)CCCCO[C@H]1CN(C)Cc1ccc(C(=O)O)cc1` gave FGF22 binding 0, ARNT-TACC3 inh -2, DENV2 CPE -7 and Xi reactivation 0.
C[C@@H]1CN([C@H](C)CO)C(=O)Cc2cc(NC(=O)Nc3ccc(F)cc3)ccc2O[C@@H]1CN(C)C(=O)Nc1cccc2ccccc12 was read as FGF22 binding 0, ARNT-TACC3 inh 13, DENV2 CPE 13, Xi reactivation 0 and SIRT5 inh 11.
For CCOC(=O)c1cc2c(c(-c3cccc(-c4cccc(OC)c4)c3)n1)[C@@H](CCO)N(S(=O)C(C)(C)C)C2 (stereo not given in full) the results were FN deposition inh 2, FGF22 binding 0, ARNT-TACC3 inh 55*, DENV2 CPE -5, Xi reactivation 0 and SIRT5 inh -4.
For NC(=S)NN=C1CCC(C2CCCCC2)CC1 (stereo not given) the results were FN deposition inh -11, FGF22 binding 0, ARNT-TACC3 inh 7, DENV2 CPE -8, Xi reactivation 0 and SIRT5 inh 3.
For CCC1CCCCN1CCCNC(=O)Cn1cnc2sc(C)c(S(=O)(=O)N3CCC(C)CC3)c2c1=O (stereo not given) the results were FN deposition inh -3, FGF22 binding 0, ARNT-TACC3 inh 4, DENV2 CPE 13, Xi reactivation 0 and SIRT5 inh 17*.
CC(C)(C)N(Cc1ccccc1)C(=O)c1ccc(Br)o1 was read as FN deposition inh -10, FGF22 binding 0, ARNT-TACC3 inh -3, DENV2 CPE 0, Xi reactivation 0 and SIRT5 inh 19*.
Screening CC(C)CC(NS(=O)(=O)OCC(Cl)(Cl)Cl)c1ccccc1 (stereo not given) returned FN deposition inh -10, FGF22 binding 0, ARNT-TACC3 inh 8, DENV2 CPE 7, Xi reactivation 0 and SIRT5 inh 7.
COC1=C/C(=C/c2c(N)n3nc(CC(=O)N4CCCC4)sc3nc2=O)C=CC1=O was read as FN deposition inh 7, FGF22 binding 0, ARNT-TACC3 inh -5, DENV2 CPE -2, Xi reactivation 0 and SIRT5 inh 30*.
C[C@@H]1CN([C@@H](C)CO)C(=O)c2cc(NC(=O)Nc3ccc(F)cc3)ccc2O[C@@H](C)CCCCO[C@@H]1CN(C)C(=O)C1CCCCC1 was read as FGF22 binding 0, ARNT-TACC3 inh -6, DENV2 CPE -2, Xi reactivation 0 and SIRT5 inh 7.
For CCOC1=C2CN(S(=O)(=O)c3ccc(C)cc3)[C@H](c3ccc(CC)cc3)C[C@@H]2N(S(=O)(=O)c2ccc(C)cc2)[C@H](c2ccccc2)C1 the results were FN deposition inh 4, FGF22 binding 41, DENV2 CPE 95*, Xi reactivation 0 and SIRT5 inh -1.
Screening C/C(CC(=O)Nc1ccc(Cl)cc1C(F)(F)F)=N\NC(=O)c1ccccn1 returned FN deposition inh 0, FGF22 binding 43*, ARNT-TACC3 inh 4, DENV2 CPE 3, Xi reactivation 0 and SIRT5 inh -4.
O=C1NCCOCn2nncc2CC[C@H]1Cc1ccccc1 was read as FN deposition inh -13 and Xi reactivation 0.
For CCC(=O)N1C[C@H]2[C@@H](c3ccccc31)[C@@H](CO)N2Cc1cc(F)ccc1F the results were FGF22 binding 0, ARNT-TACC3 inh 1, DENV2 CPE -1, Xi reactivation 0 and SIRT5 inh 28*.
Screening CC[n+]1c(/C=C/C=C/N(C(C)=O)c2ccccc2)sc2cc(OC)ccc21 returned FN deposition inh -17, FGF22 binding 0, DENV2 CPE -3, Xi reactivation 52* and SIRT5 inh -3.
Screening COCC#Cc1ccc([C@H]2[C@@H](CO)N3CCCCN(C(=O)Nc4cc(F)ccc4F)C[C@H]23)cc1 returned FGF22 binding 0, ARNT-TACC3 inh 9, DENV2 CPE 5, Xi reactivation 0 and SIRT5 inh 0.
Screening C[C@H](CO)NC(=O)c1nc[nH]c1C(=O)N[C@@H](C)c1ccccc1 returned FGF22 binding 0, DENV2 CPE 5, Xi reactivation 0 and SIRT5 inh -4.
`O=S(=O)(c1ccccc1)N1CC2(C1)[C@@H](c1ccccc1)[C@@H](CO)N2CC1CCCC1` gave FN deposition inh 7, FGF22 binding 0, DENV2 CPE 27*, Xi reactivation 0 and SIRT5 inh 13.
CS(=O)(=O)N1CCN(c2ccc(NC(=O)c3ccc([N+](=O)[O-])o3)cc2)CC1 was read as FN deposition inh 36*, FGF22 binding 0, ARNT-TACC3 inh -3, DENV2 CPE -3, Xi reactivation -1 and SIRT5 inh 0.
Screening COc1ccc2c3c(n(C)c2c1)[C@H](CO)NCC31CN(C(=O)Nc2ccccc2F)C1 returned FN deposition inh 9, FGF22 binding 0, DENV2 CPE 41*, Xi reactivation 0 and SIRT5 inh 1.
CCOc1ccc(NC(=O)CN(C)C(=O)c2cc([N+](=O)[O-])ccc2N2CCCCC2)cc1OCC was read as FN deposition inh 5, FGF22 binding -1, ARNT-TACC3 inh 9, DENV2 CPE -3, Xi reactivation 0 and SIRT5 inh 2.
